# Assay results published in ChEMBL document CHEMBL1629416, “Developing dual functional allosteric modulators of GABA(A) receptors” (Bioorg Med Chem, 2010).
# Where “and” joins values, the source holds several entries; their conditions need not be identical. Identical values can stand only once. Calls of active or inactive are those of the source. The calls are words filed in the database; no cut-off is given here.
# How the values were obtained:
# [1] = target: T1, GABA-A receptor; alpha-5/beta-3/gamma-2 (Homo sapiens) (UniProt P18507+P28472+P31644); experiment: Negative allosteric modulation of human alpha5beta3gamma2 GABA receptor expressed in Xenopus laevis oocytes at 1 uM; type: cell-based; conditions: Oocyte
# In short: (§1)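 Two-electrode voltage clamp on oocytes expressing human α/β/γ2 subtypes, used 2–10 days after injection. […] Baseline was the mean of three GABA-alone pulses. Result is % modulation, mean ± SEM over individual oocytes.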
# [2] = target: T2, GABA-A receptor; alpha-2/beta-3/gamma-2 (Homo sapiens) (UniProt P18507+P28472+P47869); experiment: Positive allosteric modulation of human alpha2beta3gamma2 GABA receptor expressed in Xenopus laevis oocytes at 1 uM; type: cell-based; conditions: Oocyte; in short: as §1
# [3] = target: T3, GABA-A receptor; alpha-2/beta-3/gamma-2 (Homo sapiens, UniProt P18507+P28472+P47869); experiment: Displacement of [3H]flunitrazepam from human alpha2beta3gamma2 GABA receptor in Sf9 membranes after 1 hr by liquid scintillation counting
# T3 sequence (P18507 whole entry): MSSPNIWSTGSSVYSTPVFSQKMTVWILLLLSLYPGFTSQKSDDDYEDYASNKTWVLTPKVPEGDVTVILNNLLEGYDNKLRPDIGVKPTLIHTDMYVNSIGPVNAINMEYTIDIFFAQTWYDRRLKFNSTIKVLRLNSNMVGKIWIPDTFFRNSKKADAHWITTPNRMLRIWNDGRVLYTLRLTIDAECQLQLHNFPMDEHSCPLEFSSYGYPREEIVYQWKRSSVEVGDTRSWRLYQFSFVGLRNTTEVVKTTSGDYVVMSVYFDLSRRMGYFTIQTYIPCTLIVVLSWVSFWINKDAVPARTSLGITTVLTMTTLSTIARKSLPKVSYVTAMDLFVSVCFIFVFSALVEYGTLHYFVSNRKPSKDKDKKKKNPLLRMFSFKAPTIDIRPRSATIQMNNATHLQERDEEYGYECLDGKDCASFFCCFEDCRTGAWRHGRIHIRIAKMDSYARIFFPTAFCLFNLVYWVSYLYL
# T3 sequence (P28472 whole entry): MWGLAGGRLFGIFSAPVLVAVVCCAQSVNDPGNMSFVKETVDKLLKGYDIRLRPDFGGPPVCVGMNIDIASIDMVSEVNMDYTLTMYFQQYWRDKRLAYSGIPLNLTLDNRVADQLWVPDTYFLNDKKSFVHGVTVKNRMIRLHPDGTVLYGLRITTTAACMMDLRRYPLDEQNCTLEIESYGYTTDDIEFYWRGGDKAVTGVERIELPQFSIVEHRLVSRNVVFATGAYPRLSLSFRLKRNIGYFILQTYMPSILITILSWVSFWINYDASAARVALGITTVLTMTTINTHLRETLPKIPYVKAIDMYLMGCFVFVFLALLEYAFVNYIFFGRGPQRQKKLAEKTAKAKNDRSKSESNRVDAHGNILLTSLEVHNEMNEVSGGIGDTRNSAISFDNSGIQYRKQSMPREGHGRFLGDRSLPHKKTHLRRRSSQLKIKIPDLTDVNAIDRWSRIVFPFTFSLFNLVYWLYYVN
# T3 sequence (P47869 whole entry): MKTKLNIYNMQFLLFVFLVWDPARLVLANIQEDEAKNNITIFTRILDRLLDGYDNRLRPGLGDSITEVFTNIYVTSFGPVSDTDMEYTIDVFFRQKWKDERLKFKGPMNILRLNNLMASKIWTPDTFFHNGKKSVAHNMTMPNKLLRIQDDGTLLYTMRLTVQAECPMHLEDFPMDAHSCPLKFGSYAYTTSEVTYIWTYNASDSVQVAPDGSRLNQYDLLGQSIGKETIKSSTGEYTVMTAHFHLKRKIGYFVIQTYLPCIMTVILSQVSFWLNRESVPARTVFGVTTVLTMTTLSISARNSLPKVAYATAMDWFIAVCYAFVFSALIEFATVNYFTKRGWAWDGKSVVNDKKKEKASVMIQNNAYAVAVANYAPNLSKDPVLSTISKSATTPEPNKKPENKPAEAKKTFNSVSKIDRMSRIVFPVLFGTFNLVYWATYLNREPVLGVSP
# In short: (§2)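 [3H]Flunitrazepam (3 nM) competition on recombinant Sf9 membranes co-expressing α, β and γ2 subunits. Compound incubated 1 h at 4 °C in 20 mM Tris–citrate, 200 mM NaCl, pH 7.8, with membrane protein.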
# [4] = target: T4, GABA-A receptor; alpha-1/beta-2/gamma-2 (Homo sapiens) (UniProt P14867+P47870+P18507); experiment: Positive allosteric modulation of human alpha1beta2gamma2 GABA receptor expressed in Xenopus laevis oocytes at 1 uM; type: cell-based; conditions: Oocyte; in short: as §1
# [5] = target: T5, GABA-A receptor; alpha-3/beta-3/gamma-2 (Homo sapiens) (UniProt P18507+P28472+P34903); experiment: Positive allosteric modulation of human alpha3beta3gamma2 GABA receptor expressed in Xenopus laevis oocytes at 1 uM; type: cell-based; conditions: Oocyte; in short: as §1
# [6] = target: T1, GABA-A receptor; alpha-5/beta-3/gamma-2 (Homo sapiens); experiment: Positive allosteric modulation of human alpha5beta3gamma2 GABA receptor expressed in Xenopus laevis oocytes at 1 uM; type: cell-based; conditions: Oocyte; in short: as §1
# [7] = target: T4, GABA-A receptor; alpha-1/beta-2/gamma-2 (Homo sapiens); experiment: Negative allosteric modulation of human alpha1beta2gamma2 GABA receptor expressed in Xenopus laevis oocytes at 1 uM; type: cell-based; conditions: Oocyte
# [8] = target: T3, GABA-A receptor; alpha-2/beta-3/gamma-2; experiment: Binding affinity to human alpha2beta3gamma2 GABA receptor expressed in Xenopus laevis oocytes; type: cell-based, Oocyte
# [9] = target: T6, GABA-A receptor; alpha-3/beta-3/gamma-2 (Homo sapiens, UniProt P18507+P28472+P34903); experiment: Binding affinity to human alpha3beta3gamma2 GABA receptor expressed in Xenopus laevis oocytes; type: cell-based, Oocyte
# T6 sequence (P18507 whole entry): T3 sequence (P18507 whole entry)
# T6 sequence (P28472 whole entry): T3 sequence (P28472 whole entry)
# T6 sequence (P34903 whole entry): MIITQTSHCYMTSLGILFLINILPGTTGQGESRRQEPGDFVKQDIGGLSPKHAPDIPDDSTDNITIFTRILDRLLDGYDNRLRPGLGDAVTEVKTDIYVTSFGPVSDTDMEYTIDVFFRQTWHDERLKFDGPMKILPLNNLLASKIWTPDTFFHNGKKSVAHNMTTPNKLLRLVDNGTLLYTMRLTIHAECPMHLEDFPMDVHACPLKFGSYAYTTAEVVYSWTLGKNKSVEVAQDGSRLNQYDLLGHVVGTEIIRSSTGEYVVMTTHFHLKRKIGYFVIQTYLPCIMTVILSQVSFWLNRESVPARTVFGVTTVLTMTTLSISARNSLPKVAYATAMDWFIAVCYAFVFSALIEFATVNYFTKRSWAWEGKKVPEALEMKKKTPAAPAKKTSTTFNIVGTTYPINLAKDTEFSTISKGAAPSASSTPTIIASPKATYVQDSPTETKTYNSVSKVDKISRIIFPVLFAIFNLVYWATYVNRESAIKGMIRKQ
# [10] = target: T7, GABA-A receptor; alpha-5/beta-3/gamma-2 (Homo sapiens, UniProt P18507+P28472+P31644); experiment: Binding affinity to human alpha5beta3gamma2 GABA receptor expressed in Xenopus laevis oocytes; type: cell-based, Oocyte
# T7 sequence (P18507 whole entry): T3 sequence (P18507 whole entry)
# T7 sequence (P28472 whole entry): T3 sequence (P28472 whole entry)
# T7 sequence (P31644 whole entry): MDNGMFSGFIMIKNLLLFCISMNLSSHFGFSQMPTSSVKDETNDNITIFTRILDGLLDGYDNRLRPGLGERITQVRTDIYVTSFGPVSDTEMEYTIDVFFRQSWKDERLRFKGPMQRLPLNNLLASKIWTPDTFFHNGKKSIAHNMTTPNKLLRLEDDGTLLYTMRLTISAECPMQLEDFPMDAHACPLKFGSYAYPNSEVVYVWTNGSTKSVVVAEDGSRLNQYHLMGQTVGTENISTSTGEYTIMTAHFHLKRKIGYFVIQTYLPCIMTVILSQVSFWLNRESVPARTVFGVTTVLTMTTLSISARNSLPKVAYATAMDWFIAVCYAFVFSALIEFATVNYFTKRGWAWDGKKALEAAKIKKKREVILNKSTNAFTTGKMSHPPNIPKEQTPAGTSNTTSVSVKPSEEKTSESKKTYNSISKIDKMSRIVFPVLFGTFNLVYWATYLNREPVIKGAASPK
# [11] = target: T2, GABA-A receptor; alpha-2/beta-3/gamma-2 (Homo sapiens); experiment: Negative allosteric modulation of human alpha2beta3gamma2 GABA receptor expressed in Xenopus laevis oocytes at 1 uM; type: cell-based; conditions: Oocyte; in short: as §1
# [12] = target: T7, GABA-A receptor; alpha-5/beta-3/gamma-2; experiment: Displacement of [3H]flunitrazepam from human alpha5beta3gamma2 GABA receptor in Sf9 membranes after 1 hr by liquid scintillation counting; in short: as §2
# [13] = target: T4, GABA-A receptor; alpha-1/beta-2/gamma-2 (Homo sapiens); experiment: Effect on human alpha1beta2gamma2 GABA receptor expressed in Xenopus laevis oocytes at 10 uM; type: cell-based; conditions: Oocyte
# [14] = target: T5, GABA-A receptor; alpha-3/beta-3/gamma-2 (Homo sapiens); experiment: Negative allosteric modulation of human alpha3beta3gamma2 GABA receptor expressed in Xenopus laevis oocytes at 1 uM; type: cell-based; conditions: Oocyte
# [15] = target: T8, GABA-A receptor; alpha-1/beta-2/gamma-2 (Homo sapiens, UniProt P14867+P18507+P47870); experiment: Binding affinity to human alpha1beta2gamma2 GABA receptor expressed in Xenopus laevis oocytes; type: cell-based, Oocyte
# T8 sequence (P14867 whole entry): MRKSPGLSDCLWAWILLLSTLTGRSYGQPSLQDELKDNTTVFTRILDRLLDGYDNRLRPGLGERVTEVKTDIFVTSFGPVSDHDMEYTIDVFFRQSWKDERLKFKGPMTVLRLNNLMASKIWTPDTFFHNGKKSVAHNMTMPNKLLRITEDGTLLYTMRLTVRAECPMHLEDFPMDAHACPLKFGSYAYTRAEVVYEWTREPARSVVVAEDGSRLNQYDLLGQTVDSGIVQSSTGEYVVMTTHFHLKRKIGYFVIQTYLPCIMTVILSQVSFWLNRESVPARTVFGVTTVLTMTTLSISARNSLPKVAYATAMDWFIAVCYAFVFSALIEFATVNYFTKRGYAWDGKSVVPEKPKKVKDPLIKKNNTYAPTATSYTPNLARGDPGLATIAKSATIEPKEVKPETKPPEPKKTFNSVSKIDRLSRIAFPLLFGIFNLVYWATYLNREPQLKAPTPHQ
# T8 sequence (P47870 whole entry): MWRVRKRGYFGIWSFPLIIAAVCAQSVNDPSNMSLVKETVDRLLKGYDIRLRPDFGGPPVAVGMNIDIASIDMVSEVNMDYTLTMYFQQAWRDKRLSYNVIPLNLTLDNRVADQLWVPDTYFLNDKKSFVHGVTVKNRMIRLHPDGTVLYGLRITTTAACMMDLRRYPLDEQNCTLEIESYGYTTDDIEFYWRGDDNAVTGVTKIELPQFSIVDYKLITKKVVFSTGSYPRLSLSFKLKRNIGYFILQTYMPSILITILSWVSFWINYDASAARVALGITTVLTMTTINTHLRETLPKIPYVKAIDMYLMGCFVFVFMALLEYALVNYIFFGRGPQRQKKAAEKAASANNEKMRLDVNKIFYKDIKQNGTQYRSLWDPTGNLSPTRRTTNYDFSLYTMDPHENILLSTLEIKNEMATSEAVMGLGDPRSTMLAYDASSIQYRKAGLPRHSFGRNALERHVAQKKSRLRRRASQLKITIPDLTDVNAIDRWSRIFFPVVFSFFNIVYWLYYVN
# T8 sequence (P18507 whole entry): T3 sequence (P18507 whole entry)
smiles,measurement,setting,value
CC1CN(C(=O)c2nnc3c(-c4ncccn4)cccc3c2N)C1,Activity,[1],35%
same,Activity,[2],14%
Nc1c(C(=O)N2CC(F)(F)C2)nnc2c(-c3ncccn3)cccc12,Activity,[1],4%
same,Activity,[2],6%
CCCNC(=O)c1nnc2c(-c3ncccn3)c(F)ccc2c1N,Activity,[1],3%
same,Activity,[2],31%
same,Ki,[3],6 nM
CN1C(=O)CN=C(c2ccccc2)c2cc(Cl)ccc21,Activity,[4],192%
same,Activity,[2],177%
same,Activity,[5],207%
same,Activity,[6],153%
Nc1c(C(=O)NC2CC2)nnc2c(-c3ncccn3)cccc12,Activity,[1],5%
same,Activity,[2],54%
Nc1c(C(=O)NC2CC2)nnc2c(-c3ncccn3)c(F)ccc12,Activity,[2],39%
same,Activity,[6],2%
CCCNC(=O)c1nnc2c(-c3ncccn3)cccc2c1N,Activity,[7],5%
same,Activity,[5],41%
same,EC50,[8],104 nM
same,EC50,[9],379 nM
same,EC50,[10],1130 nM
same,Ki,[3],380 nM
Nc1c(C(=O)N2CCC2)nnc2c(-c3ncccn3)cccc12,Activity,[11],5%
same,Activity,[1],22%
Nc1c2c(nc3c(-c4cncnc4)cccc13)CN(C1CCC1)C2=O,Activity,[1],2%
same,Activity,[2],18%
same,Ki,[12],12 nM
same,Ki,[3],1.5 nM
Nc1c2c(nc3c(-c4ncccn4)cccc13)CN(C1CCC1)C2=O,Activity,[1],46% and 32%
same,Activity,[4],1%
same,Activity,[2],44% and 38%
same,Activity,[5],40%
same,Activity,[13],inactive
same,EC50,[8],34 nM
same,EC50,[9],77 nM
same,EC50,[10],206 nM
same,Ki,[12],14 nM
same,Ki,[3],8.3 nM
CCCNC(=O)c1nnc2c(-c3cncc(C(=O)N4CCC4)c3)cccc2c1N,Activity,[7],14%
same,Activity,[11],5%
same,Activity,[14],11%
same,Activity,[1],45%
same,EC50,[15],389 nM
same,EC50,[8],54 nM
same,EC50,[9],174 nM
same,EC50,[10],455 nM
Nc1c(C(=O)N2CC(F)(F)C2)nnc2c(-c3ncccn3)c(F)ccc12,Activity,[11],7%
same,Activity,[6],13%
CCc1c(C(=O)OC)ncc2[nH]c3cc(OC)c(OC)cc3c12,Activity,[7],68%
same,Activity,[11],61%
same,Activity,[14],58%
same,Activity,[1],69%
same,EC50,[15],9 nM
same,EC50,[8],14 nM
same,EC50,[9],10 nM
same,EC50,[10],3 nM
Nc1c(C(=O)N2CCC2)nnc2c(-c3ncccn3)c(F)ccc12,Activity,[2],8%
same,Activity,[6],10%
CC1CN(C(=O)c2nnc3c(-c4ncccn4)c(F)ccc3c2N)C1,Activity,[2],18%
same,Activity,[6],0%
